Results as given in ChEMBL document CHEMBL1177781, “Synthesis and SAR of potent inhibitors of the Hepatitis C virus NS3/4A protease: exploration of P2 quinazoline substituents” (Bioorg Med Chem Lett, 2010).

Key:
Hepatitis C virus = experiment: Antiviral activity against HCV1b infected in human Huh7 cells assessed as inhibition viral subgenomic replication; format: functional, organism-based, Hepacivirus hominis; settings: genotype 1b, Huh-7
Procedure, shortened: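 Cell-based EC50 was measured in Huh7 cells carrying the subgenomic bicistronic HCV replicon clone ET, with a luciferase read-out.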

Liver microsomes = experiment: Intrinsic clearance in human liver microsomes; format: ADME, Microsome
Procedure, shortened: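 Metabolic stability in human liver microsomes was expressed as intrinsic clearance (Cl_int, µL/min/mg).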

[1] = Inhibition of HCV 1a NS3/4A protease; design: species or system Hepatitis C virus subtype 1a
Procedure, shortened: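 Enzyme inhibition was determined as Ki against recombinant full-length NS3 enzyme, following a literature procedure, in an external laboratory.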

[2] = Apparent permeability across human Caco-2 cells; format: ADME, cell-based
[3] = Cmax in Sprague-Dawley rat at 10 mg/kg, po; format: ADME, organism-based; design: dose 10 mg/kg, route oral; settings: in vivo
Procedure, shortened: (§1)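 Male Sprague–Dawley rats (n = 2 per route) received a single intravenous dose (2 mg base-equiv/kg) or an oral dose. Mean plasma levels were followed to derive Cl, Vdss, AUC, Cmax, Tmax, T1/2 and F. Liver-to-plasma ratio was determined at 6 h.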

[4] = Ratio of drug level in liver to plasma in Sprague-Dawley rat at 10 mg/kg, po after 6 hrs; format: ADME, organism-based; design: dose 10 mg/kg, route oral; procedure, shortened: as §1
[5] = Oral bioavailability in Sprague-Dawley rat at 10 mg/kg; format: ADME, organism-based; settings: in vivo; procedure, shortened: as §1
[6] = Tmax in Sprague-Dawley rat at 10 mg/kg, po; format: ADME, organism-based; design: dose 10 mg/kg, route oral; settings: in vivo; procedure, shortened: as §1
[7] = AUC in Sprague-Dawley rat at 10 mg/kg, po; format: ADME, organism-based; design: dose 10 mg/kg, route oral; settings: plasma; procedure, shortened: as §1
[8] = (§2) Clearance in Sprague-Dawley rat at 2 mg/kg, iv; format: ADME, organism-based; design: dose 2 mg/kg, route intravenous; settings: Sprague-Dawley, in vivo; procedure, shortened: as §1
[9] = Ratio of drug level in liver to plasma in Sprague-Dawley rat at 2 mg/kg, iv after 6 hrs; format: ADME, organism-based; design: dose 2 mg/kg, route intravenous; procedure, shortened: as §1
Rattus norvegicus [10] = experiment: AUC in Sprague-Dawley rat at 2 mg/kg, iv; format: ADME, organism-based, Plasma; design: dose 2 mg/kg, route intravenous; settings: in vivo; procedure, shortened: as §1
Rattus norvegicus [11] = experiment: as §2; format: ADME, organism-based; design: dose 2 mg/kg, route intravenous; settings: in vivo; procedure, shortened: as §1
[12] = Half life in Sprague-Dawley rat at 10 mg/kg, po; format: ADME, organism-based; design: dose 10 mg/kg, route oral; settings: in vivo; procedure, shortened: as §1

EC50 (Hepatitis C virus) [nM]	CL (Liver microsomes) [µL/min]	Ki [1] [nM]	Papp [2] [×10⁻⁶ cm/s]	SMILES	other results
14	88	0.4	13	COc1ccc2c(O[C@@H]3C[C@H]4C(=O)N[C@]5(C(=O)NS(=O)(=O)C6CC6)C[C@H]5/C=C\CCCCN(C)C(=O)[C@@H]4C3)nc(-c3ccccc3)nc2c1	
16	20	0.2	32	COc1ccc2c(O[C@@H]3C[C@H]4C(=O)N[C@]5(C(=O)NS(=O)(=O)C6CC6)C[C@H]5/C=C\CCCCCNC(=O)N4C3)nc(-c3ccc(F)cc3)nc2c1C	Cmax [3]: 390 nM; Kp at 6 h [4]: 100; bioavailability [5]: 38%; Tmax [6]: 2 h; AUC [7]: 1.7 µM·h; clearance [8]: 26.7 mL/min/kg; Kp at 6 h [9]: 2.5
390		6.2		CN1CCCC/C=C\[C@@H]2C[C@@]2(C(=O)NS(=O)(=O)C2CC2)NC(=O)[C@@H]2C[C@@H](Oc3nc(N4CCOCC4)nc4ccccc34)C[C@H]2C1=O	
830		1.2		CN1CCN(c2nc(O[C@@H]3C[C@H]4C(=O)N[C@]5(C(=O)NS(=O)(=O)C6CC6)C[C@H]5/C=C\CCCCN(C)C(=O)[C@@H]4C3)c3ccccc3n2)CC1	
> 1000		> 1000		COc1ccc2c(O[C@@H]3C[C@H]4C(=O)N[C@]5(C(=O)NS(=O)(=O)C6CC6)C[C@H]5/C=C\CCCCN(C)C(=O)[C@@H]4C3)ncnc2c1C	
13		2.8		COc1ccc2c(O[C@@H]3C[C@H]4C(=O)N[C@]5(C(=O)NS(=O)(=O)C6CC6)C[C@H]5/C=C\CCCCN(C)C(=O)N4C3)nc(-c3cccnc3)nc2c1C	
8	11	0.6	9	COc1ccc(-c2nc(O[C@@H]3C[C@H]4C(=O)N[C@]5(C(=O)NS(=O)(=O)C6CC6)C[C@H]5/C=C\CCCCN(C)C(=O)[C@@H]4C3)c3ccc(OC)c(C)c3n2)cc1	
3	8	0.6	33	COc1ccc(-c2nc(O[C@@H]3C[C@H]4C(=O)N[C@]5(C(=O)NS(=O)(=O)C6CC6)C[C@H]5/C=C\CCCCN(C)C(=O)N4C3)c3ccc(OC)c(C)c3n2)cc1	
11	17	0.2	26	COc1ccc2c(O[C@@H]3C[C@H]4C(=O)N[C@]5(C(=O)NS(=O)(=O)C6CC6)C[C@H]5/C=C\CCCCN(C)C(=O)N4C3)nc(-c3ccccc3)nc2c1C	Cmax [3]: 3400 nM; Kp at 6 h [4]: 32; bioavailability [5]: 73%; Tmax [6]: 5 h; AUC (Rattus norvegicus [10]): 8.4 µM·h; AUC [7]: 15 µM·h; CL (Rattus norvegicus [11]): 11.5 mL/min/kg; Kp at 6 h [9]: 38
23	26	0.3	38	COc1ccc2c(O[C@@H]3C[C@H]4C(=O)N[C@]5(C(=O)NS(=O)(=O)C6CC6)C[C@H]5/C=C\CCCCCNC(=O)N4C3)nc(-c3ccccc3)nc2c1C	
16	< 6	0.3	32	COc1ccc2c(O[C@@H]3C[C@H]4C(=O)N[C@]5(C(=O)NS(=O)(=O)C6CC6)C[C@H]5/C=C\CCCCN(C)C(=O)N4C3)nc(-c3ccc(F)cc3)nc2c1C	Cmax [3]: 2600 nM; Kp at 6 h [4]: 42; Tmax [6]: 5 h; AUC [7]: 11 µM·h; clearance [8]: 9.33 mL/min/kg
7	14	0.2	0.4	COc1ccc2c(O[C@@H]3C[C@H]4C(=O)N[C@]5(C(=O)NS(=O)(=O)C6CC6)C[C@H]5/C=C\CCCCN(C)C(=O)N4C3)nc(-c3ccncc3)nc2c1C	
130		0.9		COc1ccc2c(O[C@@H]3C[C@H]4C(=O)N[C@]5(C(=O)NS(=O)(=O)C6CC6)C[C@H]5/C=C\CCCCN(C)C(=O)N4C3)nc(-c3cccc(C)n3)nc2c1C	
52	58	0.4	21	CN1CCCC/C=C\[C@@H]2C[C@@]2(C(=O)NS(=O)(=O)C2CC2)NC(=O)[C@@H]2C[C@@H](Oc3nc(-c4ccccc4)nc4ccccc34)C[C@H]2C1=O	
58	76	1.2		COc1ccc2c(O[C@@H]3C[C@H]4C(=O)N[C@]5(C(=O)NS(=O)(=O)C6CC6)C[C@H]5/C=C\CCCCN(C)C(=O)[C@@H]4C3)nc(-c3nc(C(C)C)cs3)nc2c1	
11	32	0.2	20	COc1ccc2c(O[C@@H]3C[C@H]4C(=O)N[C@]5(C(=O)NS(=O)(=O)C6CC6)C[C@H]5/C=C\CCCCN(C)C(=O)[C@@H]4C3)nc(-c3ccc(F)cc3)nc2c1	
120		0.8		CC(C)c1csc(-c2nc(O[C@@H]3C[C@H]4C(=O)N[C@]5(C(=O)NS(=O)(=O)C6CC6)C[C@H]5/C=C\CCCCN(C)C(=O)[C@@H]4C3)c3ccccc3n2)n1	
5	< 6	0.1	13	COc1ccc2c(O[C@@H]3C[C@H]4C(=O)N[C@]5(C(=O)NS(=O)(=O)C6CC6)C[C@H]5/C=C\CCCCN(C)C(=O)[C@@H]4C3)nc(-c3ccccc3)nc2c1C	Cmax [3]: 660 nM; bioavailability [5]: 40%; Tmax [6]: 2 h; AUC [7]: 3.3 µM·h; clearance [8]: 16.7 mL/min/kg; half-life [12]: 3.8 h
